Activity calls are given as the source filed them. The calls are words filed in the database; no cut-off is given here.

Data set [1] has as its system PC-12. Briefly: Neuroprotective activity in rat differentiated PC12 cells assessed as protection against H2O2-induced cell death at 0.5 to 20 uM treated 3 hrs before H2O2 challenge measured after 24 hrs by MTT assay relative to control. The format is functional, cell-based. The procedure, abridged: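 NGF-differentiated PC12 cells (50 ng/ml every other day, 6 days) were pretreated 3 h with compound at 0.5–20 μM, then given H2O2 150 μM with compound for a further 24 h. Viability by MTT: formazan in DMSO, A550, expressed as % of control cells; mean ± S.D., n = 3.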
In general terms: Tetrazolium dyes change colour on reduction, which living cells bring about.

The subject of data set [2] is PC-12. Kind of data set: Neuroprotective activity in differentiated rat PC12 cells assessed as inhibition of H2O2-induced NF-kappaB nucleus accumulation treated 3 hrs before H2O2 challenge measured after 24 hrs by Western blot relative to untreated control. It counts as functional. The procedure, abridged:
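Differentiated PC12 cells were pretreated 3 h with compound, then given H2O2 150 μM for 24 h. Nuclear protein (20 μg) was run on 12% SDS–PAGE, blotted to PVDF, probed with anti-NF-κB and reprobed for β-actin, with ECL detection. Band densities were taken as a ratio; median of three independent experiments.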
(In general: Immunoblotting shows a protein as a band on a membrane.)

Data set [3] concerns PC-12. Briefly: Neuroprotective activity in differentiated rat PC12 cells assessed as protection against H2O2-induced apoptosis at 10 uM treated 3 hrs before H2O2 challenge measured after 24 hrs by acridine orange/ethidium bromide double staining method. It counts as functional. The procedure, abridged:
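NGF-differentiated PC12 cells were pretreated with compound, then given H2O2 150 μM for 24 h. Cells were harvested, washed in PBS and set to 10^6/ml, then stained with AO/EB (1:1, final 100 μg/ml). Fluorescence microscopy scored viable, early or late apoptotic, and necrotic nuclei in 10 random fields; three repeats.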

For data set [4], the system named is PC-12. Briefly: Cytotoxicity against rat undifferentiated PC12 cells at 0.5 to 20 uM after 24 hrs by MTT assay. The settings on record: pc-12, 24 h. The format is cell-based. An outline of the steps: (§1)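 PC12 cells grown in DMEM with 10% FBS and penicillin–streptomycin at 37 °C, 5% CO2. Differentiated cells were primed with NGF 50 ng/ml every other day for 6 days; undifferentiated cells had no NGF. Compound 0.5–20 μM without H2O2; MTT read at 24 h. Formazan dissolved in DMSO, A550 as % of control; mean ± S.D., n = 3.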

Data set [5] concerns PC-12. Briefly: Neuroprotective activity in rat undifferentiated PC12 cells assessed as protection against H2O2-induced cell death at 10 uM treated 3 hrs before H2O2 challenge measured after 24 hrs by MTT assay relative to control. The format is functional. The procedure, abridged: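 Undifferentiated rat PC12 cells, grown in DMEM with 10% FBS and penicillin–streptomycin at 37 °C, 5% CO2, were seeded in 96-well plates. They were pretreated 3 h with compounds (0.5–20 µM), then exposed to H2O2 for 24 h. Viability was read by MTT reduction, formazan dissolved in DMSO, A550, as % of control; mean ± S.D., n = 3.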

Data set [6] deals with PC-12. Kind of data set: Cytotoxicity against rat differentiated PC12 cells at 0.5 to 20 uM after 24 hrs by MTT assay. It counts as cell-based. The settings on record: pc-12, 24 h. An outline of the steps: as §1
Data set [7] concerns PC-12. Kind of data set: Neuroprotective activity in differentiated rat PC12 cells assessed as decrease of H2O2-induced cleaved caspase 3 level treated 3 hrs before H2O2 challenge measured after 24 hrs by Western blot relative to untreated control. It counts as functional. An outline of the steps:
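PC12 cells grown in DMEM with 10% FBS at 37 °C, 5% CO2, and differentiated with NGF (50 ng/ml) every other day for 6 days. Pretreated 3 h with compound, then H2O2 (150 μM) added with compound for 24 h. Twenty μg protein run on 12% SDS-PAGE and blotted for cleaved caspase-3, reprobed for β-actin. ECL detection, densitometry ratio, median of three independent experiments.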

In data set [8] the test system is PC-12. Briefly: Neuroprotective activity in rat differentiated PC12 cells assessed as protection against H2O2-induced cell death at 10 uM treated 3 hrs before H2O2 challenge measured after 24 hrs by MTT assay relative to control. The format is functional. An outline of the steps:
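Rat PC12 cells grown in DMEM with 10% FBS and penicillin–streptomycin at 37 °C, 5% CO2, then differentiated with NGF (50 ng/ml) every other day for 6 days. Compounds (0.5–20 µM) were added 3 h before H2O2 (150 µM) and kept present for 24 h more. MTT reduction, formazan dissolved in DMSO, A550; % of control cells; mean ± S.D., n = 3.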

The test system of data set [9] is PC-12. Kind of data set: Neuroprotective activity in rat NGF treated differentiated PC12 cells assessed as restoration of H2O2-induced network changes at 10 uM treated 3 hrs before H2O2 challenge measured after 24 hrs by fluorescence microscopy analysis. It counts as functional, cell-based. The procedure, abridged: (§2)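 PC12 cells were differentiated with NGF 50 ng/ml for 6 days, pretreated 3 h with compound, then exposed to H2O2 150 μM for 24 h. Morphology was judged by microscopy: cell shape, attachment to the plate surface and inter-neuronal networks.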

Data set [10] deals with PC-12. Kind of data set: Neuroprotective activity in rat NGF treated differentiated PC12 cells assessed as restoration of H2O2-induced neuronal shape change at 10 uM treated 3 hrs before H2O2 challenge measured after 24 hrs by fluorescence microscopy analysis. It counts as functional, cell-based. An outline of the steps:
as §2

For data set [11], the system named is PC-12. Kind of data set: Neuroprotective activity in rat NGF treated differentiated PC12 cells assessed as restoration of H2O2-induced detached from culture plate at 10 uM treated 3 hrs before H2O2 challenge measured after 24 hrs by fluorescence microscopy analysis. It counts as functional, cell-based. An outline of the steps: as §2

With `CCCCSc1nnc(-c2ccccc2)c(-c2ccccc2)n1`, the result with PC-12 [1] was inactive.
Take `CCSc1nnc(-c2ccc(Cl)cc2)c(-c2ccc(Cl)cc2)n1`: the “fold change (FC)” value with PC-12 [2] and in the data set on PC-12 [7] was 2 throughout. Further, the Activity in the data set on PC-12 [3] is on record as 40%; in the data set with PC-12 [4], “Non-toxic”; in the data set on PC-12 [5] it was 58%; with PC-12 [6], “Non-toxic”.
With `CCCSc1nnc(-c2ccc(Cl)cc2)c(-c2ccc(Cl)cc2)n1`, the “fold change (FC)” value with PC-12 [2] amounted to 1.89; with PC-12 [7], 1.92. Moreover, the Activity in the data set with PC-12 [3] was 40%; with PC-12 [4] it was “Non-toxic”; in the data set on PC-12 [5], 60%; in the data set with PC-12 [6] it was “Non-toxic”; in the data set with PC-12 [8], 45%.
Regarding `CSc1nnc(-c2ccc(Cl)cc2)c(-c2ccc(Cl)cc2)n1`, the figures for the “fold change (FC)” value with PC-12 [2] and in the data set with PC-12 [7] were 4.04 and 4.59, respectively. In addition, the Activity in the data set on PC-12 [3] is given as 20%; in the data set on PC-12 [4], “Non-toxic”; with PC-12 [5], 88%; in the data set with PC-12 [6], “Non-toxic”; in the data set with PC-12 [8] it was 83%. Also, the result in the data set on PC-12 [9], in the data set with PC-12 [10] and in the data set on PC-12 [11] was Active.
For `CCCSc1nnc(-c2ccccc2)c(-c2ccccc2)n1`, the result in the data set with PC-12 [9], with PC-12 [1], with PC-12 [10] and in the data set on PC-12 [11] was inactive.
For `CCCCSc1nnc(-c2ccc(Cl)cc2)c(-c2ccc(Cl)cc2)n1`, the “fold change (FC)” value is 1.78 in the data set on PC-12 [2] and 1.83 in the data set on PC-12 [7]. Moreover, the Activity was 40% with PC-12 [3]; “Non-toxic” in the data set with PC-12 [4]; 63% in the data set on PC-12 [5]; “Non-toxic” in the data set with PC-12 [6]; 50% in the data set on PC-12 [8].
On to `CCSc1nnc(-c2ccccc2)c(-c2ccccc2)n1`, for which the “fold change (FC)” value was 1.56 in the data set on PC-12 [2] and 1.64 in the data set on PC-12 [7]. In addition, the Activity in the data set on PC-12 [3] is 45%; with PC-12 [4] it was “Non-toxic”; in the data set with PC-12 [5], 59%; with PC-12 [6], “Non-toxic”; in the data set with PC-12 [8], 54%.
Turning to `CSc1nnc(-c2ccccc2)c(-c2ccccc2)n1`, the “fold change (FC)” value was 1.79 in the data set with PC-12 [2] and 1.91 in the data set with PC-12 [7]. Further, the Activity in the data set on PC-12 [3] is 35%; with PC-12 [4], “Non-toxic”; with PC-12 [5] it was 53%; with PC-12 [6], “Non-toxic”; in the data set with PC-12 [8], 47%.

Values taken from ChEMBL document CHEMBL1165991, “Synthesis and in vitro evaluation of novel 1,2,4-triazine derivatives as neuroprotective agents” (Bioorg Med Chem, 2010).
